# Test results: ChEMBL document CHEMBL1135697, “Formaldehyde-induced DNA cross-link of indolizino[1,2-b]quinolines derived from the A-D rings of camptothecin” (J Med Chem, 2002)
# What was measured:
# Format in all cases: functional
# Bos taurus [1] = species on record: Bos taurus; assay: Absorption spectral changes upon addition of 200 uM calf thymus DNA to drug solution at 20 uM in 1 mM Na cacodylate buffer at pH 7.0
# Procedure, shortened: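 Read-out is UV-visible absorption of the drug before and after DNA addition. Hypochromism (H) and bathochromic shift (Δλ) are reported.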
# Bos taurus [2] = species on record: Bos taurus; assay: Variation in melting temperature performed in BPE buffer at pH 7.1,using 10 uM drug and 20 uM calf thymus DNA (CT)
# Procedure, shortened: (§1)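 UV melting is monitored at 260 nm with a 1 °C/min heating ramp. BPE buffer is 6 mM Na2HPO4, 2 mM NaH2PO4 and 1 mM EDTA, pH 7.1. DNA is calf thymus or poly(dAdT)2 at 20 μM. ΔTm = Tm(complex) − Tm(DNA alone).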
# Bos taurus [3] = species on record: Bos taurus; assay: Variation in melting temperature performed in BPE buffer at pH 7.1,using 10 uM drug and 20 uM calf thymus poly (dAT); procedure, shortened: as §1
# Calf thymus DNA [4] = assay: Binding constant to reduce by 50% the fluorescence of ethidium bromide bound to calf thymus DNA; No displacement of DNA-bound ethidium bromide at 50 uM; settings: Bos taurus
# Procedure, shortened: (§2)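 Competitive fluorometric displacement of ethidium bromide prebound to calf thymus DNA. The drug level that cuts ethidium fluorescence by 50% is found, and the binding constant is calculated from it.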
# Calf thymus DNA [5] = assay: Binding constant to reduce by 50% the fluorescence of ethidium bromide bound to calf thymus DNA; settings: Bos taurus; procedure, shortened: as §2
Structure (SMILES),Bathochromic shift (Bos taurus [1]) [nm],Hypochromic shift (Bos taurus [1]) [%],ΔTm (Bos taurus [2]) [°C],ΔTm (Bos taurus [3]) [°C],K app x10e6 (Calf thymus DNA [4]),K app x10e6 (Calf thymus DNA [5]) [M⁻¹]
Cc1cc2n(c(=O)c1CN)Cc1cc3ccccc3nc1-2,8,33.1,1.9,3,No displacement of DNA-bound ethidium bromide at 50 uM,–
Cc1cc2n(c(=O)c1C(N)=O)Cc1cc3cc(OCCN4CCCCC4)ccc3nc1-2,9,33,1.2,5.8,–,0.29
Cc1cc2n(c(=O)c1C(N)=O)Cc1cc3ccccc3nc1-2,0,2.7,0,0,No displacement of DNA-bound ethidium bromide at 50 uM,–
Cc1cc2n(c(=O)c1CN)Cc1cc3cc(OCCN4CCCCC4)ccc3nc1-2,9,35.3,13.6,19.8,–,2.5
Cc1cc2n(c(=O)c1CN)Cc1cc3ccc(OCCN4CCCCC4)cc3nc1-2,11,38.6,19.4,28.6,–,8.4
Cc1cc2n(c(=O)c1C(N)=O)Cc1cc3ccc(OCCN4CCCCC4)cc3nc1-2,8,35.8,4.6,12.8,–,0.2
